# Published values pooled from the literature.
# Target: Death-associated protein kinase 3 (DAPK3, Homo sapiens, UniProt O43293)
Structure (SMILES),effect on,technique,tested at,remaining binding [%]
CN(C)c1ncc(F)c(-c2cnn3ncccc23)n1,binding,,1 µM,63
CC(=O)Nc1c(C(C)=O)c(=O)n(C)c2nc(-c3ccc(Cl)cc3Cl)c(-c3ccc(Cl)cc3)cc12,cell-free assay,competition with immobilised ligand,1 µM,100
O=C(c1ccc(Nc2ncc(Cl)c(-c3cc4ccccc4s3)n2)cc1)N1CCC(N2CCCC2)CC1,binding,competition with immobilised ligand,1 µM,11
CN(C)c1nccc(-c2cnn3ncccc23)n1,binding,,1 µM,91
O=C(Nc1c[nH]nc1C(=O)NC1CCNCC1)c1cc(F)cc(F)c1,binding,competition with immobilised ligand,1 µM,100
Nc1ncc2c(n1)-c1c([nH]c3ccc(C#CC4CC4)cc13)CCCC2,binding,competition with immobilised ligand,1 µM,100
O=C(NCCCN1CCOCC1)c1ccc(Nc2ncc(Cl)c(-c3ccc(Cl)s3)n2)cc1,binding,competition with immobilised ligand,1 µM,17
CCCCN(CCCC)C(=O)CN1C[C@@H](c2cc(OC)c3c(c2)OCO3)[C@H](C(=O)O)[C@H]1CC(C)(C)CCC,cell-free assay,competition with immobilised ligand,1 µM,100
C[C@H]1CCN(c2nccc(-c3cnn4ncccc34)n2)C1,binding,,1 µM,79
COc1cnc(Nc2cccc(S(N)(=O)=O)c2)nc1N1CCN(c2ccccc2)C(=O)C1,binding,competition with immobilised ligand,1 µM,92
C[C@@H](c1ccc(-n2cnc3c(N)ncnc32)cc1)N1CCc2nn(C)c(Cc3ccccc3)c2C1=O,binding,competition with immobilised ligand,0.1 µM,87
FC(F)(F)Oc1cccc(-c2cnc3ccc(-c4ccncc4)nn23)c1,cell-free assay,competition with immobilised ligand,5 µM,67
Cc1cnc(Nc2ccc(C(=O)N3CCC(N4CCCC4)CC3)cc2)nc1-c1cc2ccccc2s1,binding,competition with immobilised ligand,1 µM,3.4
Cn1cc(Cl)c2c(Oc3c(F)cc(Nc4cc(Cl)nc(N)n4)cc3F)ccnc21,cell-free assay,competition with immobilised ligand,0.1 µM,100
CN(c1nccc(-c2cnn3ncccc23)n1)C1CC1,binding,,1 µM,70
C=CC(=O)N1CCC(C(=O)NCC(=O)N2CCN(c3nc(-c4cnc(N)nc4C(F)F)nc(N4CCOCC4)n3)CC2)CC1,binding,competition with immobilised ligand,1 µM,89
CN(CCCC(F)(F)F)c1nccc(-c2cnn3ncccc23)n1,binding,,1 µM,90
COc1ccc2cc(OCC3(C(=O)O)CN(C(=O)c4ccc(F)cc4)C3)ccc2c1,cell-free assay,competition with immobilised ligand,1 µM,100
N[C@H]1CCN(c2nccc(-c3cnn4ncccc34)n2)C1,binding,,1 µM,100
CS(=O)(=O)c1cc(C2(NC(=O)c3cncc4c3cnn4-c3ccc(F)cc3)CC2)ccn1,cell-free assay,competition with immobilised ligand,1 µM,98
CN(C)c1nccc(-c2cnc3ncccn23)n1,binding,,1 µM,91
CNC(=O)Nc1ccc2c(c1)[C@@]1(CC2)OC(=O)N(CC(=O)N(Cc2ccc(F)cc2)[C@@H](C)C(F)(F)F)C1=O,cell-free assay,competition with immobilised ligand,1 µM,100
